Compound activity from PubChem.
HSF1 inh – HSF1 inhibition | hit rate 0.77% among 300,000 | activity change, negative = inhibition, % at 7.5 µM (by protocol) | NIH3T3-HGL HSE-luciferase, MG132-induced, luminescence 8 h; active compounds read low;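 active = more than half of replicate wells show activity change below -50%, luminescence cut by over half; inconclusive = some wells, but at most half, below -50%; inactive = no replicate well below -50%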;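 note: luciferase reports HSF-1 transcriptional activity via heat shock element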
HSF1 activator – increases HSF-1 driven luciferase reporter signal | hit rate 1.7% among 300,000 | AID 504408 | NIH3T3-HGL HSF-1 luciferase reporter, MG132, 8 h; 100% = twice DMSO control signal | activation, % at 9 µM;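 active = mean replicate activation of at least 50% with a set share of replicates each reaching 50%; inconclusive = only one of those two conditions met; inactive = mean below 50% and too few replicates reaching it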
HIF activator – HIF pathway transcriptional activation | hit rate 0.32% among 300,000 | activation, % at 7.5 µM (by protocol) | AID 1910 | U2OS HRE-luciferase reporter, luminescence; normalized: DMSO 0%, desferrioxamine 100%;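 active = mean activation of at least 10% of the iron chelator positive control signal, with at least half of replicates also reaching 10%; inconclusive = mean and replicate majority disagree about reaching 10%; inactive = mean and most replicates under 10%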
T cruzi inh – blocks replication of Trypanosoma cruzi; T. cruzi beta-gal in NIH3T3, luminescence, 90 h; inhibition, % (concentration not given with the values); hit rate 1.4% among 300,000; AID 1885;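 active = mean inhibition across valid replicates above about 55%, limit read from the data; inconclusive = mean below that limit but half or more replicates reach it; inactive = mean below it, under half of replicates reach it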;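 note: signal also drops with host cell toxicity which is not excluded here; higher percent means less beta-gal luminescence so fewer parasites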
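assay system = mouse NIH/3T3 fibroblasts infected with β-gal-expressing T. cruzi Tulahuen C4 | input = 5,000 NIH/3T3 host cells per well | buffer or medium = DMEM plus 2% FBS | timing = 3 h host attachment, then at least 90 h co-culture | measured by = GalScreen luminescence, 60 min | evaluation = luminescence reflecting intracellular parasite burden, expressed as percent inhibition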
Calb FLC – affects C. albicans growth with fluconazole; C. albicans CaCi-2 + fluconazole, Alamar Blue growth, 48 h; growth inhibition, % (test concentration not listed); hit rate 0.57% among 300,000; AID 1979;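 active = growth inhibition above about 58% in most replicates, limit read from the data, passing the limit was not always enough; inconclusive = exactly half the replicates above a set limit; inactive = most replicates below a set limit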;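 note: all wells also contain fluconazole at 8 µg/ml as a sub-toxic cotreatment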
Of the large screens only hits and unclear results are named; the others gave an inactive call. An excerpt weighted towards active compounds, which were near 4.4% of everything screened.

Cc1ccc(S(=O)(=O)N/N=c2\oc3ccccc3cc2C(=O)Nc2cccc(C)c2)cc1	HSF1 activator 58
CCCCN(C)C(=O)C1CCN(c2ccc(S(=O)(=O)N3CCOCC3)cc2[N+](=O)[O-])CC1	none
Cc1ccc(C(=O)N/C(=C\c2ccco2)C(=O)NCCCn2ccnc2)cc1	none
Cc1ccc(NC(=O)c2cc([N+](=O)[O-])ccc2NCc2cccnc2)cc1Cl	T cruzi inh 57.5
COc1ccc(Br)c(OC)c1C(=O)NC(=O)Nc1nc(C)cc(C)n1	none (no result: HSF1 inh, HSF1 activator, HIF activator, T cruzi inh)
N#C/C(=C/c1ccccc1[N+](=O)[O-])c1nc(C2CC2)cs1	HSF1 activator 101
COC(=O)c1ccc2c(=O)n(Cc3ccco3)c(SCC(=O)Nc3ccc(C)c(Cl)c3)nc2c1	none
COc1cc(C(=O)N/N=C/c2ccc(OC)c(CN3CCN(c4ccc(F)cc4)CC3)c2)ccc1O	none
O=C(/C=C/c1ccc([N+](=O)[O-])cc1)Nc1cccnc1	HSF1 activator 54.1
Cc1c(C(=O)N2CC3(CC(c4cccc(NC(=O)CC(c5ccccc5)c5ccccc5)c4)=NO3)C[C@@H]2C(N)=O)cc([N+](=O)[O-])cc1[N+](=O)[O-] (stereo not given in full)	T cruzi inh 67
O=C(Nc1nc2c(s1)CCCC2)c1ccc(Br)o1	none
CC(=O)Nc1ccc2ccccc2c1	none
O=C(NC(=S)Nc1ncc(Br)cc1Br)c1ccccc1	HSF1 activator 76
CCCn1c(N)cc(=O)n(C)c1=O	none
O=C(O)c1ccc(N/N=C/c2ccc3c(c2)OCO3)cc1	HSF1 inh -71
Cc1ccc(N=Nc2c(C)[nH]n(C(N)=S)c2=O)cc1C	none
Nc1ccccc1C(=O)NNC1=C(C(=O)C(F)(F)F)CCC1	HSF1 inh -52
COc1ccc(CC(=O)Nc2ncc([N+](=O)[O-])s2)cc1OC	T cruzi inh 63, Calb FLC inconclusive
COc1ccc(NC(=S)N(CCc2c(C)[nH]c3ccc(C)cc23)Cc2cccs2)cc1	none
COc1ccc(CN2CCNC(=O)C2CC(=O)N(C)CC2CCOCC2)cc1C (stereo not given)	none
CCS(=O)(=O)N1Cc2ccccc2CC1C(=O)N(C)CC(=O)Nc1ccc(F)c(F)c1F (stereo not given)	none
CC(C)=CCc1cc2c(=O)c3c(O)c4c(cc3oc2c(O)c1O)OC(C)C4(C)C (stereo not given)	T cruzi inh 67.1, Calb FLC 94.7
O=C(CCS(=O)(=O)c1ccccc1)Nc1ccc(-c2nc3ccccc3s2)cc1	HSF1 activator 58 (no result: Calb FLC)
O=C1/C(=C/c2cccnc2)SC(=NCc2ccccc2)N1Cc1ccccc1	T cruzi inh 63
Cc1ccc(S(=O)(=O)Nc2ncc(C(F)(F)F)cc2Cl)cc1	none
Cc1ccc(C)c(S(=O)(=O)Nc2ccc(C(=O)NCCCN3CCCC3=O)cc2)c1	none
CN(C)C(=O)CSc1nc2ccccc2n1Cc1ccccc1	HIF activator 366.5
CCc1ccccc1N(C(=O)c1snc(C(N)=O)c1N)C(C(=O)NCC1CCCO1)c1ccc(C)o1 (stereo not given)	none
CCc1sc(C(=O)Nc2cccnc2)cc1Br	none
CCn1c(=S)[nH]c2scc(-c3cccs3)c2c1=O	Calb FLC 80
O=C(Nc1ccccc1N1CCN(C(=O)c2ccc(Cl)cc2)CC1)c1cccc([N+](=O)[O-])c1	HSF1 activator 70.7, T cruzi inh 54.8
Cc1cccc(-c2nc3ccccc3c(=O)n2NC(=O)/C=C/c2ccc([N+](=O)[O-])cc2)c1	Calb FLC 117
Cc1nnc(SC(C)C(=O)Nc2c(C)n(C)n(-c3ccccc3)c2=O)n1N (stereo not given)	none
Cc1cc(NC(=O)COC(=O)[C@@H](NS(=O)(=O)c2ccccc2)C(C)C)no1	none
Cc1oc(-c2ccoc2)nc1CN(CC1CCC(=O)N1)C(C)C (stereo not given)	HSF1 activator 72
Oc1ccc(Nc2nc(N3CCCC3)c3ccccc3n2)cc1	T cruzi inh 59
O=C(O)C(=O)Nc1ccc(NC(=O)C(c2ccccc2)c2ccccc2)cc1	HSF1 inh -55.0
O/N=C(/CCc1ccccc1)c1ccc2c(c1)OCCO2	HSF1 activator 55
COCCNC(=O)COc1cccc2c1OC(C)(C)C2	none (no result: HSF1 inh, HSF1 activator)
O=C(/C=C/c1ccc(OCCCF)cc1)N1CCN(Cc2ccccc2)CC1	HSF1 activator 61
Cc1ccc(NC2CC(=O)N(Cc3ccccc3)C2=O)cc1 (stereo not given)	HSF1 activator 56
Cc1cc(C)n2nc(N)c(N=Nc3cccc(Cl)c3)c2n1	HSF1 activator 56
COc1cc(C#N)ccc1OC(=O)c1cccc(S(=O)(=O)N2CCN(C)CC2)c1	none
C/C(Cn1cnc([N+](=O)[O-])n1)=N/NC(=O)COc1ccccc1Cl	T cruzi inh 56
O=c1c([N+](=O)[O-])c(NC2CCCCC2)c2ccccc2n1-c1ccccc1	none
COc1ccc(-c2cc(C#N)nc(N3CCNCC3)n2)cc1	T cruzi inh 57
CCCCCNC(=O)C1CCC(Cn2c(=S)[nH]c3ccccc3c2=O)CC1 (stereo not given)	HSF1 activator 85
OC(COc1c(F)cc(Br)cc1F)CN1CCN(c2ccc(F)cc2)CC1 (stereo not given)	HSF1 inh -87
CC(=O)N1CCOCCOCCN(C(C)=O)CCOCCOCC1	Calb FLC 102
Cc1ccc([N+](=O)[O-])c(OCCCN2CCC(Cc3ccccc3)CC2)c1	HSF1 inh -60
NS(=O)(=O)c1ccc(NC(=O)COC(=O)C2(c3ccccc3F)CCCC2)cc1	HSF1 inh -57
CCC(C)Oc1cc(-c2ccnc(Nc3cccc(Cl)c3)n2)ccn1 (stereo not given)	T cruzi inh 57
O=C(CSc1cccc2cccnc12)Nc1ccc(S(=O)(=O)N2CCOCC2)cc1	T cruzi inh 62.6
O=C(NCc1ccccc1)c1onc(CSc2ccc(Cl)cc2)c1C(=O)NCC1CC1	none
CCOC(=O)c1ccc(NC(=O)c2ccc(CO)c(C(=O)NC3CCN(C(=O)OCC)CC3)c2)cc1	Calb FLC 104.1
O=C(N/N=C/c1cc(Cl)cc([N+](=O)[O-])c1O)c1ccccc1NS(=O)(=O)c1cccs1	none
CCCCCCCCCC(=O)NNC(=O)c1c(O)c2ccccc2n(CC)c1=O	Calb FLC 113
Cc1cc(NC(=O)CSc2nnc(-c3ccncc3)n2-c2ccccc2)no1	none
COCc1cc(C)nc(SCC(=O)Nc2ccccc2C)c1C#N	none
CC(C)CCN1C(=O)c2ccc(C(=O)NCc3ccccn3)cc2C1=O	none
C#Cc1ccc2c(c1)COc1c3ccccc3nn1-2	HSF1 activator 61
Fc1ccc(CSc2nnc(-c3cnccn3)n2Cc2ccco2)cc1	Calb FLC inconclusive
CCN(CC)CCNC(=O)c1ccc(NC(=O)c2ccc(F)cc2F)cc1	none
CN(C)CCCN(C(=O)CCc1ccccc1)c1nc2c(F)cccc2s1	T cruzi inh 58
Cc1ccc(-n2ncc(Cl)c2C(=O)NC2CC2)cc1	HSF1 activator 54
